ChEMBL document CHEMBL4699485, “Discovery and Development of SPR519 as a Potent, Selective, and Orally Bioavailable Inhibitor of PI3Kα and mTOR Kinases for the Treatment of Solid Tumors” (J Med Chem, 2020)
The source made the active and inactive calls. The calls are words filed in the database; no cut-off is given here.

How the values were obtained:
[1] = biological target: RAC-beta serine/threonine-protein kinase (Homo sapiens) (UniProt P31751); experiment: Inhibition of human AKT2 at 1 uM using fluorescently labeled peptide substrate measured after 3 hrs by microfluidic mobility shift assay relative to control
Chain of RAC-beta serine/threonine-protein kinase (Homo sapiens) (P31751 whole entry): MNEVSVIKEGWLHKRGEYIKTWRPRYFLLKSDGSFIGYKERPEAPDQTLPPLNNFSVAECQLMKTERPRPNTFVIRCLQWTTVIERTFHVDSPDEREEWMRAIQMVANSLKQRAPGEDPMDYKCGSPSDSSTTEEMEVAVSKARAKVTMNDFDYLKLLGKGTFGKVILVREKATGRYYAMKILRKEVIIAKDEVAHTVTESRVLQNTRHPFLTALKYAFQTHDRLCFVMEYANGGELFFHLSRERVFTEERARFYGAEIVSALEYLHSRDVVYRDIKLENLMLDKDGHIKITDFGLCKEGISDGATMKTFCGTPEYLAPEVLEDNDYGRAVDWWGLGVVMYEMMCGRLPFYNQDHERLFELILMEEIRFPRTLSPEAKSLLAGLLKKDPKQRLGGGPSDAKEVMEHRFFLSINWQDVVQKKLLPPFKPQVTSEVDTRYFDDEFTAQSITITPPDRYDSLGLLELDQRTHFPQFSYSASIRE
In short: (§1)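 Single-concentration screen at 1 µM in duplicate, 1% final DMSO. Kinase (typically 1 nM), fluorescently labeled peptide substrate (typically 1 µM), ATP at Km and Mg²⁺ incubated about 3 h at 25 °C, then EDTA-quenched. Substrate and phosphorylated product separated by microfluidic electrophoresis and quantified by fluorescence.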

[2] = Toxicity in Swiss mouse assessed as piloerection at 30 mg/kg, po administered twice daily via gavage for 12 days and measured on day 9; assay type: organism-based; details: in vivo, 288 h, time 12 day
In short: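 Female Swiss mice (4 treated, 2 controls) were gavaged twice daily for 12 days, with compound in 0.5% CMC and Tween 80. Clinical signs including body coat, body weight, temperature, feed intake and general activity were monitored daily.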

[3] = Toxicity in Swiss mouse assessed as discoloration of lung at 30 mg/kg, po administered twice daily via gavage for 5 days and measured post last dose; assay type: organism-based; details: in vivo, 120 h, time 5 day
In short: (§2)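 Female Swiss mice (3 treated, 2 controls) were gavaged twice daily for 5 days, with compound in 0.5% CMC and Tween 80. After the last dosing the animals were sacrificed. Liver, kidney, lung, uterus and brain were excised and inspected visually for morphology and color change.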

HCT-116 = experiment: Antitumor activity against human HCT-116 cells xenografted in CD1 nude mouse assessed as tumor growth inhibition at 2.5 mg/kg, po administered once daily for 21 days and measured on day 3; assay type: functional, organism-based; details: time 21.0 day
In short: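 Female CD1 nude mice bearing subcutaneous HCT116 xenografts, randomized at average tumor size 120–130 mm³, five per group. Dosed orally once daily at 2.5, 5, 10 or 20 mg/kg for 21 days alongside a vehicle control. Caliper measurement of tumor volume as (width² × length)/2, monitored every third day.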

SK-OV-3 = experiment: Antitumor activity against human SK-OV-3 cells xenografted in po dosed CD1 nude mouse assessed as reduction in tumor volume administered once daily for 27 days and measured at 3 days interval during compound dosing; assay type: functional, organism-based; details: dose mg/kg 2.5-10, time 27.0 day
In short: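 Female CD1 nude mice bearing subcutaneous SK-OV-3 xenografts, randomized at average tumor size 120–130 mm³, five per group. Given oral doses of 2.5, 5 or 10 mg/kg once daily for 27 days alongside a vehicle control. Tumor volume from caliper length and width as (width² × length)/2, tracked every third day. Two-way ANOVA with Dunnett's test, n=5.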

[4] = Toxicity in Swiss mouse assessed as effect on eyes at 10 mg/kg, po administered twice daily via gavage for 5 days and measuring daily during compound dosing; assay type: organism-based; details: in vivo, 120 h, time 5 day
In short: (§3)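 Female Swiss mice (3 treated, 2 vehicle controls) received oral gavage twice daily for 5 days, with compound formulated in 0.5% CMC and Tween 80. Body weight, body temperature, body coat, feed intake, eyes, feces and general activity were observed daily.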

[5] = biological target: Phosphatidylinositol 4-kinase beta (Homo sapiens) (UniProt Q9UBF8); experiment: Inhibition of human PI4kbeta at 1 uM using fluorescently labeled peptide substrate measured after 3 hrs by microfluidic mobility shift assay relative to control; in short: as §1
[6] = biological target: Cyclin-dependent kinase 7 (Homo sapiens) (UniProt P50613); experiment: Inhibition of human CDK7 at 1 uM using fluorescently labeled peptide substrate measured after 3 hrs by microfluidic mobility shift assay relative to control; in short: as §1
[7] = Toxicity in Swiss mouse assessed as morphological changes in brain at 30 mg/kg, po administered twice daily via gavage for 5 days and measured post last dose; assay type: organism-based; details: in vivo, 120 h, time 5 day; in short: as §2
[8] = Tmax in Swiss mouse at 10 mg/kg, po via gavage by LC-MS/MS analysis; assay type: ADME, organism-based; details: in vivo
In short: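 Female Swiss mice (n=3/group) were fasted overnight, then gavaged with compound in 0.5% CMC/0.5% Tween 80 at 10 mL/kg. Serial blood samples at 0.16, 0.5, 1, 2, 4, 6 and 8 h were taken into heparinized tubes and spun to plasma. Plasma was extracted with acetonitrile containing verapamil (400 ng/mL) and quantified by LC-MS/MS against plasma calibration curves. Tmax was derived from the concentration–time profile.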

[9] = Toxicity in Swiss mouse assessed as discoloration of kidney at 30 mg/kg, po administered twice daily via gavage for 5 days and measured post last dose; assay type: organism-based; details: in vivo, 120 h, time 5 day; in short: as §2
[10] = Toxicity in Swiss mouse assessed as body weight loss at 10 mg/kg, po administered twice daily via gavage for 5 days and measuring daily during compound dosing; assay type: organism-based; details: in vivo, 120 h, time 5 day; in short: as §3
[11] = Toxicity in Swiss mouse assessed as change in feces at 10 mg/kg, po administered twice daily via gavage for 5 days and measuring daily during compound dosing; assay type: organism-based; details: in vivo, 120 h, time 5 day; in short: as §3
[12] = biological target: Receptor tyrosine-protein kinase erbB-2 (Homo sapiens) (UniProt P04626); experiment: Inhibition of human ERBB2 at 1 uM using fluorescently labeled peptide substrate measured after 3 hrs by microfluidic mobility shift assay relative to control; in short: as §1
Chain of Receptor tyrosine-protein kinase erbB-2 (Homo sapiens) (P04626 whole entry): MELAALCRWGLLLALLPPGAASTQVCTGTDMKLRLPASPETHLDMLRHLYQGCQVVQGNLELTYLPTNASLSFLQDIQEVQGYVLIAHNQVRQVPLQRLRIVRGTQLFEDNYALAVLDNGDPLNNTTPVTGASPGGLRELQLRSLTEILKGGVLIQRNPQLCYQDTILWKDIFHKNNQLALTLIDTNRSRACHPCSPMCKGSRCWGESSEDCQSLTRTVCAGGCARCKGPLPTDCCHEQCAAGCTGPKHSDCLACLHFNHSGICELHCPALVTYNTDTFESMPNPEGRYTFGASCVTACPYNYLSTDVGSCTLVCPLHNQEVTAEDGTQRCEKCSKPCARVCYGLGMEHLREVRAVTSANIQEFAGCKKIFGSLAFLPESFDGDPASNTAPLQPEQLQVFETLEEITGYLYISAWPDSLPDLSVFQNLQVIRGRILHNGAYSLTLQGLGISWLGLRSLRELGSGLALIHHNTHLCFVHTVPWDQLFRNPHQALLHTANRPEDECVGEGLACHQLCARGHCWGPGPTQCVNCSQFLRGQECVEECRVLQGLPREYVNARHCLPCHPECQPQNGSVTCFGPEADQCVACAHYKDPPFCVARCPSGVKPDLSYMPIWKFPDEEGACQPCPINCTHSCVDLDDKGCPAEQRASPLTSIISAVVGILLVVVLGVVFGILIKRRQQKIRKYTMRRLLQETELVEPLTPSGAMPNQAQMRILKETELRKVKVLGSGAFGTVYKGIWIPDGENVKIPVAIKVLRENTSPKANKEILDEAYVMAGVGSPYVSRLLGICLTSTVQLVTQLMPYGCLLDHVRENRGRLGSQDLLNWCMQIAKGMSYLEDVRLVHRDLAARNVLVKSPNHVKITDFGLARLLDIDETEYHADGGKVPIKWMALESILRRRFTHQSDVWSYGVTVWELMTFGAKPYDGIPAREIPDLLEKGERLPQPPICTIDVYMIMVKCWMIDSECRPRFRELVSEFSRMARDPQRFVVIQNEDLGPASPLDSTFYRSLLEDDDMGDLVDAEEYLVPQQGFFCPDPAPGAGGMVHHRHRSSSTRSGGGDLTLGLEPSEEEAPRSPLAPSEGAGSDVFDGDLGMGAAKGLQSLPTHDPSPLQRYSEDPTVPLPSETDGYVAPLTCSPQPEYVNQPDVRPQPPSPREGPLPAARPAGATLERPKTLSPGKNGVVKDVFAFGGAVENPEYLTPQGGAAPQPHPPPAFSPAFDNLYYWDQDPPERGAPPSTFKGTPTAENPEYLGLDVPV

[13] = Metabolic stability in mouse liver microsomes assessed as parent compound remaining at 10 uM remaining after 120 mins in presence of NADPH by HPLC analysis; assay type: ADME, Microsome; details: read-out: Stabilty
In short: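 Compound at 10 µM was incubated with 0.5 mg/mL liver microsomes and 1 mM NADPH (final). Samples were taken at 0, 15, 30, 60 and 120 min and stopped with acetonitrile, then centrifuged and the supernatant analysed by HPLC. Percent parent remaining was set relative to the 0 min peak area (100%).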

[14] = Toxicity in Swiss mouse assessed as morphological changes in kidney at 30 mg/kg, po administered twice daily via gavage for 5 days and measured post last dose; assay type: organism-based; details: in vivo, 120 h, time 5 day; in short: as §2
[15] = biological target: T1, Voltage-gated inwardly rectifying potassium channel KCNH2 (Homo sapiens, UniProt Q12809); experiment: Inhibition of human ERG channel trafficking expressed in mammalian expression system at 1 to 30 uM by HERG-Lite assay; details: dose 1-30 µM
T1 sequence (Q12809 whole entry): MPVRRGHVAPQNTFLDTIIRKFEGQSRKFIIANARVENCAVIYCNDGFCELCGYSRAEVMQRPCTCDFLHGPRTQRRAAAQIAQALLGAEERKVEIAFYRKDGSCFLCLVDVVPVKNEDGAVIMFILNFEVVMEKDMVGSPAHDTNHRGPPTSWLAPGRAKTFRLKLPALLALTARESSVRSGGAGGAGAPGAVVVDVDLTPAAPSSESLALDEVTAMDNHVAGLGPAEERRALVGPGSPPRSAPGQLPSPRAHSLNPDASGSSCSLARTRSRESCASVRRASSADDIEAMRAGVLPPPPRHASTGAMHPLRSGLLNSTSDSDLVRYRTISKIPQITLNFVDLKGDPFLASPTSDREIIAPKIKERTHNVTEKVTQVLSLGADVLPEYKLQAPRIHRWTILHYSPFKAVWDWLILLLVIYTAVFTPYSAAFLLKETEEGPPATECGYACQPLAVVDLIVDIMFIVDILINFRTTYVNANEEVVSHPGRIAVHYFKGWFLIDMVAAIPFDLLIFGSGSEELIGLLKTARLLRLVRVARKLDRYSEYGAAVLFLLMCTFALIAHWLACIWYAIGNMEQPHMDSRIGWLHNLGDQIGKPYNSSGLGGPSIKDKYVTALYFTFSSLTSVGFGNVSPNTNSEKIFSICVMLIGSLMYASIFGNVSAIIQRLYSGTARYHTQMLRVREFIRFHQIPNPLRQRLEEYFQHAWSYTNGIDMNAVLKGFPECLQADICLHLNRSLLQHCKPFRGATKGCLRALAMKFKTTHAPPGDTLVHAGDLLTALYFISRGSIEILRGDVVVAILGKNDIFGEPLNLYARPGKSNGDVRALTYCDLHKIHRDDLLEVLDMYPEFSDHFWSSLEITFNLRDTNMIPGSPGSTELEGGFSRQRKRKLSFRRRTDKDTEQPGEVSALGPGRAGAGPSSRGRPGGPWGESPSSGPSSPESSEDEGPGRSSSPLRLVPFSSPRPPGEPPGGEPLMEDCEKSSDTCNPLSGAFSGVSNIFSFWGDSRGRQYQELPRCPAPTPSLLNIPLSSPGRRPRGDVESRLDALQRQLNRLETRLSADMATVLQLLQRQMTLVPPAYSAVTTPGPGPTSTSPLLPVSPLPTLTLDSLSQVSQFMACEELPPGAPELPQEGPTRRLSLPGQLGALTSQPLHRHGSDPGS
In short: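 HERG-lite assay scoring both channel blocking and trafficking inhibition, with test compound at 1, 10 and 30 µM. Geldanamycin (1 µM) served as the trafficking-inhibition reference and astemizole as the standard hERG binder.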

[16] = biological target: Dual specificity mitogen-activated protein kinase kinase 2 (Homo sapiens) (UniProt P36507); experiment: Inhibition of human MEK2 at 1 uM using fluorescently labeled peptide substrate measured after 3 hrs by microfluidic mobility shift assay relative to control; in short: as §1
Chain of Dual specificity mitogen-activated protein kinase kinase 2 (Homo sapiens) (P36507 whole entry): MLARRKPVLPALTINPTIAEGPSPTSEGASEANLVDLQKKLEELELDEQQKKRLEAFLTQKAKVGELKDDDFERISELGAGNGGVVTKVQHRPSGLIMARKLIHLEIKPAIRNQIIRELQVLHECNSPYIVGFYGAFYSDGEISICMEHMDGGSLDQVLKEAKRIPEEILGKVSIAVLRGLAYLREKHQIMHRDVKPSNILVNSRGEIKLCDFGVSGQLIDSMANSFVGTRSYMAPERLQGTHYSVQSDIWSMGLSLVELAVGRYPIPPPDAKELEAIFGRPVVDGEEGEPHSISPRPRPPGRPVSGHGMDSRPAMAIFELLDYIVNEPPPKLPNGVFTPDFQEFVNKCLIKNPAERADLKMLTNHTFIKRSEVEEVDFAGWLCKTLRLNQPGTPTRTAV

[17] = biological target: RAC-alpha serine/threonine-protein kinase (Homo sapiens) (UniProt P31749); experiment: Inhibition of human AKT1 at 1 uM using fluorescently labeled peptide substrate measured after 3 hrs by microfluidic mobility shift assay relative to control; in short: as §1
Chain of RAC-alpha serine/threonine-protein kinase (Homo sapiens) (P31749 whole entry): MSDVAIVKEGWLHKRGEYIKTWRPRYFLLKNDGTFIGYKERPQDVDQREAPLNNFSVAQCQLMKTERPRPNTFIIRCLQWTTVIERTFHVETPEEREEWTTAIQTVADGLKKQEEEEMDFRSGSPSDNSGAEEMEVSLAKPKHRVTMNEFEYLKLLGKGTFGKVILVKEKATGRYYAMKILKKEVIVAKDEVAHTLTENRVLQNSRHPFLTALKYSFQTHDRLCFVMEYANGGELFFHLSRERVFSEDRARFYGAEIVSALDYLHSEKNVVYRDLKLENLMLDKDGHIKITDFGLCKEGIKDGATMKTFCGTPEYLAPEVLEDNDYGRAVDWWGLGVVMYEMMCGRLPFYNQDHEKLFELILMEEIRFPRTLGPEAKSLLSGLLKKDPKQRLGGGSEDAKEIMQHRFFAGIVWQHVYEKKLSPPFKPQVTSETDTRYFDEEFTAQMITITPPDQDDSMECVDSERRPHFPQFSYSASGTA

[18] = biological target: T1, Voltage-gated inwardly rectifying potassium channel KCNH2; experiment: Inhibition of human ERG by patch-clamp assay
[19] = biological target: Serine/threonine-protein kinase mTOR (Homo sapiens, UniProt P42345); experiment: Inhibition of human mTOR at 1 uM using fluorescently labeled peptide substrate measured after 3 hrs by microfluidic mobility shift assay relative to control
In short: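 Single-concentration screen at 1 µM in duplicate wells, in a 23-kinase panel using microfluidic mobility shift. Compound was diluted from a 100x DMSO stock, with 1% DMSO final. Kinase (typically 1 nM), fluorescent peptide substrate (typically 1 µM), ATP at 1x Km and Mg2+ were incubated typically 3 h at 25 °C, then quenched with EDTA. Substrate and phospho-product were separated electrophoretically and quantified by fluorescence.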

[20] = biological target: Phosphatidylinositol 4,5-bisphosphate 3-kinase catalytic subunit alpha isoform (Homo sapiens) (UniProt P42336); experiment: Inhibition of human PI3kalpha at 1 uM using fluorescently labeled peptide substrate measured after 3 hrs by microfluidic mobility shift assay relative to control; in short: as §1
Chain of Phosphatidylinositol 4,5-bisphosphate 3-kinase catalytic subunit alpha isoform (Homo sapiens) (P42336 whole entry, canonical isoform): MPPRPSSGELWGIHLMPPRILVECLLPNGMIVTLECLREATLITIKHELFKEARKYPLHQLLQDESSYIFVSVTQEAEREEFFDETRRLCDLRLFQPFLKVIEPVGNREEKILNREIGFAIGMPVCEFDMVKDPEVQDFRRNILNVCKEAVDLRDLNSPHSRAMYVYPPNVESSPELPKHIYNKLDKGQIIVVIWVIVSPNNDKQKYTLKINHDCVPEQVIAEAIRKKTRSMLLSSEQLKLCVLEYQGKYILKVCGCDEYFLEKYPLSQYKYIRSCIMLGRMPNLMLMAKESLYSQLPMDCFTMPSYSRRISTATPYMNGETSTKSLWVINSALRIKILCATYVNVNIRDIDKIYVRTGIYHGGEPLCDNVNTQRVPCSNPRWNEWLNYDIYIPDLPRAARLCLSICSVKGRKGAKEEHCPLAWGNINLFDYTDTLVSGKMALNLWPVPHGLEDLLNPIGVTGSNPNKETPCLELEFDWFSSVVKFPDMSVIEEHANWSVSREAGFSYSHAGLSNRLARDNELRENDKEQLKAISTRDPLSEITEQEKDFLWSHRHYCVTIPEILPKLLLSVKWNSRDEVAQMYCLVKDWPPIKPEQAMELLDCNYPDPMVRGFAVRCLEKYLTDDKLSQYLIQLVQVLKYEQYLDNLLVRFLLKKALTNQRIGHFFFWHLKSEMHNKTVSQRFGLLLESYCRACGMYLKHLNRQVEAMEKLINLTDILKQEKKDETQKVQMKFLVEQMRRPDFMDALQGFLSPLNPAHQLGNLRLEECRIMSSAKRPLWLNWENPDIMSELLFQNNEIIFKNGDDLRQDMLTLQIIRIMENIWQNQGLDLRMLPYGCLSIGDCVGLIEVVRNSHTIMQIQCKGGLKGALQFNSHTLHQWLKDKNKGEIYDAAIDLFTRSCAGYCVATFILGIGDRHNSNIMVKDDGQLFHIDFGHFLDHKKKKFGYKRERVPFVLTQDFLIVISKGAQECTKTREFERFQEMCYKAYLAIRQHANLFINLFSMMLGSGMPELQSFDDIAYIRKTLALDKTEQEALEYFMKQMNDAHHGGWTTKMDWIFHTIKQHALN

CN(C)C(=O)c1ccc(Oc2nc(-c3cnc(N)s3)nc(N3CCOCC3)n2)cc1
inhibition [1]: 0% | Activity [2]: Toxic | Activity [3]: Non-Toxic | TGI (HCT-116): Active | Activity (SK-OV-3): Dose-dependent effect | Activity [4]: Non-Toxic | inhibition [5]: -3% | inhibition [6]: -10% | Activity [7]: Non-Toxic | Tmax [8]: 1.67 h | Activity [9]: Non-Toxic | Activity [10]: Non-Toxic | Activity [11]: Non-Toxic | inhibition [12]: -1% | remaining at 2 h, 10 µM [13]: 103% | Activity [14]: Non-Toxic | inhibition (INH) [15]: Not Active | inhibition [16]: 1% | inhibition [17]: -1% | IC50 [18]: > 10 µM | inhibition [19]: 89% | inhibition [20]: 86%
